# Calls of active or inactive are those of the source. The calls are words filed in the database; no cut-off is given here.
# Key:
# MDA-MB-231 [1] = assay: Cytotoxicity against human MDA-MB-231 cells assessed as cell survival at 100 uM after 72 hrs by neutral red dye assay; assay type: functional; conditions: MDA-MB-231, 72 h, read-out: Survival
# Summary of the method: (§1)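 HT-29 and T-24 cells were grown in McCoy's medium and MDA-MB-231 in Leibovitz, each with 10% FBS plus penicillin/streptomycin, as monolayers at 37 °C in 5% CO2. Compounds in DMSO (≤0.5% v/v final) were applied for 72 h. Survival was read by neutral red uptake against 0.5% DMSO-treated cells, as the mean of triplicates.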
# T-24 [2] = assay: Induction of apoptosis in human T24 cells assessed as DNA fragmentation after 48 hrs by ELISA relative to control; assay type: functional
# Summary of the method: (§2)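 DNA fragmentation was measured with the Cell Death Detection ELISA Plus kit after treatment of cultured tumour cells. The signal is expressed relative to untreated control cultures, which are set to 1.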
# MDA-MB-231 [3] = assay: Cytotoxicity against human MDA-MB-231 cells after 72 hrs by neutral red dye assay; assay type: functional, cell-based; conditions: MDA-MB-231, 72 h
# Summary of the method: (§3)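 Human tumour cells were grown as monolayers with 10% FBS and penicillin/streptomycin at 37 °C in 5% CO2 (HT-29 and T-24 in McCoy's, MDA-MB-231 in Leibovitz). They were exposed to compound in DMSO (≤0.5% v/v final) at screening concentrations of 20 and 100 μM for 72 h and read by neutral red uptake. Survival is relative to cells given DMSO only, in triplicate.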
# HT-29 [4] = assay: Cytotoxicity against human HT-29 cells assessed as cell survival at 100 uM after 72 hrs by neutral red dye assay; assay type: functional; conditions: HT-29, 72 h, read-out: Survival; summary of the method: as §1
# HT-29 [5] = assay: Induction of apoptosis in human HT-29 cells assessed as DNA fragmentation after 48 hrs by ELISA relative to control; assay type: functional; summary of the method: as §2
# T-24 [6] = assay: Cytotoxicity against human T24 cells after 72 hrs by neutral red dye assay; assay type: functional, cell-based; conditions: T-24, 72 h; summary of the method: as §3
# T-24 [7] = assay: Cytotoxicity against human T24 cells assessed as cell survival at 100 uM after 72 hrs by neutral red dye assay; assay type: functional; conditions: T-24, 72 h, read-out: Survival; summary of the method: as §1
# [8] = Cytotoxicity against human CRL8799 cells assessed as cell survival at 20 to 100 uM after 72 hrs by neutral red dye assay; assay type: cell-based; conditions: read-out: Survival
# Summary of the method: (§4)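 The non-tumoral lines were grown with 10% FBS plus penicillin/streptomycin, as monolayers at 37 °C in 5% CO2: CRL-8799 in MEG medium and CRL-11233 in BEGM. Compounds in DMSO (≤0.5% v/v final) were applied for 72 h. Survival was read by neutral red uptake against 0.5% DMSO solvent-treated controls, as the mean of triplicates.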
# HT-29 [9] = assay: Cytotoxicity against human HT-29 cells after 72 hrs by neutral red dye assay; assay type: functional, cell-based; conditions: HT-29, 72 h; summary of the method: as §3
# MDA-MB-231 [10] = assay: Induction of apoptosis in human MDA-MB-231 cells assessed as DNA fragmentation after 24 hrs by ELISA relative to control; assay type: functional; summary of the method: as §2
# [11] = Cytotoxicity against human CRL11233 cells assessed as cell survival at 20 to 100 uM after 72 hrs by neutral red dye assay; assay type: cell-based; conditions: read-out: Survival; summary of the method: as §4
# T-24 [12] = assay: Induction of apoptosis in human T24 cells assessed as caspase3 activation at IC50 after 48 hrs by FACS analysis relative to control; assay type: functional
# Summary of the method: (§5)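 Active caspase-3 was detected by flow cytometry with a FITC anti-active-caspase-3 antibody kit, with readings at 14, 24 and 48 h. Treated cells were compared with untreated control cells. Results are scored as (+) for an increase of about 50% and (++) for a larger rise.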
# HT-29 [13] = assay: Induction of apoptosis in human HT-29 cells assessed as caspase3 activation at IC50 after 48 hrs by FACS analysis relative to control; assay type: functional; summary of the method: as §5
Structure (SMILES),viability at 100 µM (MDA-MB-231 [1]),Activity (T-24 [2]),IC50 (MDA-MB-231 [3]),viability at 100 µM (HT-29 [4]),fold change (FC) (HT-29 [5]),IC50 (T-24 [6]),viability at 100 µM (T-24 [7]),"viability at 72 h, up to 100 µM [8]",IC50 (HT-29 [9]),Activity (MDA-MB-231 [10]),"viability at 72 h, up to 100 µM [11]",Activity (T-24 [12]),fold change (FC) (T-24 [2]),Activity (HT-29 [13]),Activity (HT-29 [5]),fold change (FC) (MDA-MB-231 [10])
c1ccc(CCCCNc2nc(NCCCCc3ccccc3)c3ccccc3n2)cc1,< 45%,inactive,1.22 µM,< 45%,2,11.9 µM,< 45%,6%,3.78 µM,inactive,11%,75%,–,–,–,–
c1ccc(CCNc2nc(NCCc3ccccc3)c3cccnc3n2)cc1,< 45%,–,1.2 µM,< 45%,9.2,8.1 µM,< 45%,0%,2.5 µM,inactive,0%,75%,1.2,50%,–,–
c1ccc(CCCNc2ccnc(NCCCc3ccccc3)n2)cc1,< 45%,–,0.36 µM,< 45%,–,8.67 µM,< 45%,10%,12.4 µM,–,1%,–,1.7,50%,inactive,3.2
CCCCCNc1nc(SCC)nc2ncccc12,< 45%,–,1.3 µM,< 45%,5,4.3 µM,< 45%,88%,5.1 µM,–,100%,75%,3.6,50%,–,6.6
CCCCCNc1nc(SCCCC)nc2ncccc12,< 45%,inactive,6.3 µM,< 45%,1.9,8.9 µM,< 45%,84%,12.6 µM,–,76%,50%,–,–,–,1.7
c1ccc(CNc2nc(NCc3ccccc3)c3cccnc3n2)cc1,< 45%,–,10.3 µM,< 45%,2.5,13.4 µM,< 45%,85%,11 µM,inactive,90%,50%,4.6,–,–,–
c1ccc(CCCCNc2nc(NCCCCc3ccccc3)c3cccnc3n2)cc1,< 45%,–,1.1 µM,< 45%,1.4,1.4 µM,< 45%,86%,5 µM,inactive,82%,–,4.6,50%,–,–
CCCCCNc1nc(NCCCCC)c2ccccc2n1,< 45%,–,3.13 µM,< 45%,1.7,5.25 µM,< 45%,4%,3.57 µM,–,5%,50%,1.8,–,–,2.5
c1ccc(CCNc2nc(NCCc3ccccc3)c3ccccc3n2)cc1,< 45%,inactive,2.18 µM,< 45%,–,2.86 µM,< 45%,92%,2.3 µM,inactive,100%,50%,–,–,inactive,–
Cc1ccc(CCNc2nc(NCCc3ccc(C)cc3)c3ccccc3n2)cc1,< 45%,inactive,4.65 µM,< 45%,–,2.17 µM,< 45%,0%,1.64 µM,–,0%,–,–,50%,inactive,2.4
c1ccc(CCCNc2nc(NCCCc3ccccc3)c3cccnc3n2)cc1,< 45%,–,5.8 µM,< 45%,6,13.2 µM,< 45%,0%,1.7 µM,–,0%,–,3.1,50%,–,1.6
c1ccc(CNc2nc(NCc3ccccc3)c3ccccc3n2)cc1,< 45%,inactive,1.79 µM,< 45%,3.6,5.96 µM,< 45%,89%,4.72 µM,inactive,100%,75%,–,–,–,–
CCCCCCCNc1nc(SCC)nc2ncccc12,< 45%,inactive,2.6 µM,< 45%,2.4,5.3 µM,< 45%,93%,19.9 µM,–,100%,75%,–,–,–,2.7

# From ChEMBL document CHEMBL1821616, “New insights into the structural requirements for pro-apoptotic agents based on 2,4-diaminoquinazoline, 2,4-diaminopyrido[2,3-d]pyrimidine and 2,4-diaminopyrimidine derivatives” (Eur J Med Chem, 2011)
